Test [1] has as its system MCF7. The test can be described thus: Antiproliferative activity against human MCF7 cells after 72 hrs by MTT assay. It counts as functional, cell-based. The conditions noted are these: MCF7, 72 h. An outline of the steps: (§1)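 Cells grown in vitro with test agent; growth inhibition read by MTT assay; IC50 taken as concentration inhibiting tumor cell proliferation by 50%.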

A further test relates to HeLa. The test can be described thus: Antiproliferative activity against human HeLa cells after 72 hrs by MTT assay. It counts as functional, cell-based. In outline:
as §1

Test [2] can be described thus: Antiproliferative activity against human SW620 cells after 72 hrs by MTT assay. It counts as functional, cell-based. The note with it: SW-620, 72 h. An outline of the steps:
as §1
(Tetrazolium dyes change colour on reduction, which living cells bring about.)

A further test has as its system BJ. In words: Antiproliferative activity against human BJ cells after 72 hrs by MTT assay. The test is classed as cell-based. An outline of the steps:
as §1

For test [3], the system named is MCF7. The test can be described thus: Induction of apoptosis in human MCF7 cells assessed as early apoptotic cells at IC50 after 48 hrs by annexinV/propidium iodide staining based fluorescence analysis (reference value: 36.1 %). The test is classed as functional.
Test [4] has as its system MCF7. The test can be described thus: Induction of apoptosis in human MCF7 cells assessed as late apoptotic cells at IC50 after 24 hrs by annexinV/propidium iodide staining based fluorescence analysis (reference value: 7.5 %). The test is classed as functional.
Test [5] has as its system MCF7. The test can be described thus: Induction of apoptosis in human MCF7 cells assessed as necrotic cells at IC50 after 24 hrs by annexinV/propidium iodide staining based fluorescence analysis (reference value: 9.4 %). The test is classed as functional.
Test [6] deals with MCF7. In words: Effect on SK1 expression in human MCF7 cells at IC50 after 24 hrs by western blot analysis. It counts as functional, cell-based. For orientation: In western blotting, separated proteins are transferred to a membrane and probed.
In test [7] the test system is MCF7. In words: Downregulation of ASAH1 expression in human MCF7 cells at IC50 after 24 hrs by western blot analysis. The test is classed as functional, cell-based.
For test [8], the system named is MCF7. The test can be described thus: Induction of apoptosis in human MCF7 cells assessed as necrotic cells at IC50 after 48 hrs by annexinV/propidium iodide staining based fluorescence analysis (reference value: 25.4 %). It counts as functional.
Test [9] concerns MCF7. In words: Induction of apoptosis in human MCF7 cells assessed as early apoptotic cells at IC50 after 24 hrs by annexinV/propidium iodide staining based fluorescence analysis (reference value: 8.7 %). The test is classed as functional.
The subject of test [10] is MCF7. The test can be described thus: Induction of apoptosis in human MCF7 cells assessed as late apoptotic cells at IC50 after 48 hrs by annexinV/propidium iodide staining based fluorescence analysis (reference value: 27.7 %). It counts as functional.
The target in test [11] is T1, 17-beta-hydroxysteroid dehydrogenase type 1 (Homo sapiens) (UniProt P14061).
T1 sequence (whole entry): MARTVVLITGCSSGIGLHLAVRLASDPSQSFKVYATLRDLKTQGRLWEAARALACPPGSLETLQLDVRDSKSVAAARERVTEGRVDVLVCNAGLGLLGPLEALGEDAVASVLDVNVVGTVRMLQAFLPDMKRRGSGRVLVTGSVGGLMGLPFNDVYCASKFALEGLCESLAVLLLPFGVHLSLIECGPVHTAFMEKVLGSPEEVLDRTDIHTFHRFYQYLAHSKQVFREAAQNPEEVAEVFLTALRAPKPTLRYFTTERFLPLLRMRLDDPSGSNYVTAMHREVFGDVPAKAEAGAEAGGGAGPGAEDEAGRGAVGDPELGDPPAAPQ
The test can be described thus: Inhibition of 17beta-HSD1 in human MCF7 cells at IC50 after 24 hrs by ELISA. It counts as cell-based.

The target in test [12] is T1, 17-beta-hydroxysteroid dehydrogenase type 1 (Homo sapiens). The test can be described thus: Inhibition of 17beta-HSD1 in human MCF7 cells at 5XIC50 after 24 hrs by ELISA. It counts as cell-based. (In general: An ELISA detects its analyte on a solid surface through an enzyme-linked reagent.)

Active and inactive are the calls of the source. No cut-off for these calls is given here.

With `CCCCCCCCC#Cc1cn(CCC(CO)CO)c(=O)[nH]c1=O`, the 50% inhibitory concentration (IC50) (usually the midpoint of a concentration-inhibition curve) is 40.3 µM with MCF7 [1], 58.9 µM with HeLa and over 100 µM in [2].

On to `CC(=O)OCC(CCn1cc(C#CC(C)(C)C)c(=O)n(C(=O)c2ccccc2)c1=O)COC(C)=O`, for which the half-maximal inhibitory concentration (IC50) with BJ is 36.9 µM; in the test with MCF7 [1] it was 67.1 µM; in the test on HeLa it was 71.5 µM; in test [2] it was over 100 µM.

In the case of `CCCCCc1ccc(C#Cc2cn(CCC(COC(C)=O)COC(C)=O)c(=O)n(C(=O)c3ccccc3)c2=O)cc1`, the Activity in the test on MCF7 [3] came out at 28.2%; with MCF7 [4], 28.3%; with MCF7 [5], 34.6%; in the test on MCF7 [8], 37.9%; in the test on MCF7 [9], 41.7%; with MCF7 [10] it was 24.1%. Besides, the 50% inhibitory concentration (IC50) in the test on BJ is 17.6 µM; with MCF7 [1], 0.1 µM; in the test on HeLa, 79.1 µM; in [2], over 100 µM. Also, in the test with MCF7 [6], the outcome was inactive. Moreover, in the test on MCF7 [7], the inhibition entry is “Active”.

With `CCCCCC#Cc1cn(CCC(COC(C)=O)COC(C)=O)c(=O)n(C(=O)c2ccccc2)c1=O`, the IC50 was determined as 62.2 µM in the test with MCF7 [1], 53.7 µM in the test with HeLa and 40.7 µM in [2].

On to `CCCCCC#Cc1cn(CCC(CO)CO)c(=O)[nH]c1=O`, for which the figures for the IC50 (in the test on MCF7 [1]; with HeLa; in test [2]) were 37.8 µM, 76.3 µM and over 100 µM, respectively.

Take `O=c1[nH]c(=O)n(CCC(CO)CO)cc1C#CCCCCl`: the half-inhibitory concentration (IC50) in the test with MCF7 [1] was 35.2 µM; in the test with HeLa it was over 100 µM; in test [2], over 100 µM.

For `O=c1[nH]c(=O)n(CCC(CO)CO)cc1C#CC1CC1`, the IC50 (with MCF7 [1]; with HeLa; in test [2]) was over 100 µM each time.

In the case of `O=c1[nH]c(=O)n(CCC(CO)CO)cc1-c1cccs1`, the Activity in the test on MCF7 [3] is 54.9%; with MCF7 [4], 33.6%; in the test with MCF7 [5], 26.2%; in the test on MCF7 [8], 13.1%; with MCF7 [9], 32.8%; in the test on MCF7 [10], 22.9%. Also, the inhibition entry in test [11] and in test [12] was “Active” in each case. Further, the outcome with MCF7 [6] was inactive. Moreover, in the test with MCF7 [7], the inhibition result was “inactive”. Moreover, the half-inhibitory concentration (IC50) with MCF7 [1] was 6 µM; in the test with HeLa, 7.8 µM; in test [2] it was over 100 µM.

Turning to `O=c1[nH]cc(F)c(=O)[nH]1` [FLUOROURACIL], the IC50 with MCF7 [1] was 0.09 µM; in the test with HeLa, over 100 µM; in [2] it was 0.79 µM.

In the case of `O=c1[nH]c(=O)n(CCC(CO)CO)cc1C#Cc1ccc(Br)cc1`, the IC50 was over 100 µM in the test on BJ, 46 µM in the test on MCF7 [1], 67.7 µM in the test with HeLa and over 100 µM in test [2].

For `CC(=O)OCC(CCn1cc(C#CCCCCl)c(=O)n(C(=O)c2ccccc2)c1=O)COC(C)=O`, the IC50 in the test on MCF7 [1] was 21 µM; with HeLa it was 52.8 µM; in test [2], over 100 µM.

As for `CCCCCc1ccc(C#Cc2cn(CCC(CO)CO)c(=O)[nH]c2=O)cc1`, the IC50 in the test on MCF7 [1] was 26.8 µM; in the test on HeLa, 48.2 µM; in test [2], over 100 µM.

For the compound `CC(=O)OCC(CCn1cc(C#CCc2ccccc2)c(=O)n(C(=O)c2ccccc2)c1=O)COC(C)=O`, the IC50 in the test on MCF7 [1] was found to be 26.8 µM; in the test with HeLa it was 29.9 µM; in [2], 36.4 µM.

Turning to `O=c1[nH]c(=O)n(CCC(CO)CO)cc1C#Cc1cc(F)cc(F)c1`, the IC50 was over 100 µM in the test on BJ, 63.1 µM in the test on MCF7 [1], 31.2 µM with HeLa and over 100 µM in [2].

`CC(=O)OCC(CCn1cc(C#CC2CC2)c(=O)n(C(=O)c2ccccc2)c1=O)COC(C)=O`: the Activity was determined as 20.9% with MCF7 [3]; 36.6% in the test with MCF7 [4]; 34.1% in the test with MCF7 [5]; 31.6% with MCF7 [8]; 10.9% with MCF7 [9]; 24.4% with MCF7 [10]. The IC50 in the test on BJ was 0.3 µM; with MCF7 [1], 0.1 µM; with HeLa, over 100 µM; in test [2], over 100 µM. Further, the outcome with MCF7 [6] was inactive. The inhibition result in the test with MCF7 [7] is “Active”.

Turning to `CCCCCCCCC#Cc1cn(CCC(COC(C)=O)COC(C)=O)c(=O)n(C(=O)c2ccccc2)c1=O`, the IC50 is over 100 µM in the test with BJ, 28.9 µM in the test with MCF7 [1], 32.4 µM in the test on HeLa and 65.8 µM in test [2].

`CC(=O)OCC(CCn1cc(C#Cc2cc(F)cc(F)c2)c(=O)n(C(=O)c2ccccc2)c1=O)COC(C)=O`: the IC50 in the test on BJ is 46.6 µM; in the test on MCF7 [1], 28.9 µM; in the test with HeLa it was 64.5 µM; in [2] it was over 100 µM.

Consider `CC(C)(C)C#Cc1cn(CCC(CO)CO)c(=O)[nH]c1=O`, for which the IC50 in the test on BJ was 58.2 µM; in the test with MCF7 [1], 95.9 µM; in the test on HeLa it was over 100 µM; in test [2], over 100 µM.

As for `O=c1[nH]c(=O)n(CCC(CO)CO)cc1C#CCc1ccccc1`, the half-inhibitory concentration (IC50) was over 100 µM with BJ, over 100 µM in the test on MCF7 [1], 63.8 µM in the test on HeLa and 72.4 µM in [2].

Take `O=c1[nH]c(=O)n(CCC(CO)CO)cc1-c1ccco1`: the Activity in the test with MCF7 [3] worked out at 39.3%; in the test with MCF7 [4] it was 19.7%; in the test on MCF7 [5] it was 34%; with MCF7 [8], 28.7%; with MCF7 [9] it was 20.4%; with MCF7 [10], 18%. The IC50 was 0.5 µM with BJ, under 0.01 µM with MCF7 [1], over 100 µM in the test with HeLa and over 100 µM in test [2]. Further, the inhibition entry (in test [11]; in the test on MCF7 [7]; in test [12]) was “inactive” throughout. In addition, the result in the test with MCF7 [6] was inactive.

Turning to `CC(=O)OCC(CCn1cc(C#Cc2ccc(Br)cc2)c(=O)n(C(=O)c2ccccc2)c1=O)COC(C)=O`, the IC50 was 37.6 µM in the test on BJ, 28.9 µM with MCF7 [1], 47.2 µM in the test with HeLa and over 100 µM in test [2].

These data come from ChEMBL document CHEMBL3758077, “Discovery of New Acid Ceramidase-Targeted Acyclic 5-Alkynyl and 5-Heteroaryl Uracil Nucleosides” (ACS Med Chem Lett, 2015).
